Test system: HEK-293T
Experiment: Multiplex assay against HEK293T;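 on Population Tubulin-Different-Phenotype (%): share of the cells with healthy nuclei that show this phenotype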
Assay type: toxicity, cell-based
Settings: human
Method in brief: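 Imaging took place on a CQ1 microscope at 37°C and 5% CO2 once compound had been added to live cells stained at seeding with Hoechst33342, BioTracker Green Microtubule Cytoskeleton Dye, MitoTracker Red and Annexin V Alexa Fluor 680. CellPathfinder machine-learning gating classed cells as Hoechst high-intensity objects or normal cells, classed normal cells as having healthy, pyknosed or fragmented nuclei, and classed pyknosed cells as mitotic or apoptotic. Tubulin, mitochondrial-mass and membrane-permeability phenotypes are per cents of the healthy-nucleus cells.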

[1] = 12 h, 1 µM, compound concentration 1 uM, replicate 1
[2] = 12 h, 1 µM, compound concentration 1 uM, replicate 2
[3] = 12 h, 10 µM, compound concentration 10 uM, replicate 1
[4] = 12 h, 10 µM, compound concentration 10 uM, replicate 2
[5] = 24 h, 1 µM, compound concentration 1 uM, replicate 1
[6] = 24 h, 1 µM, compound concentration 1 uM, replicate 2
[7] = 24 h, 10 µM, compound concentration 10 uM, replicate 1
[8] = 24 h, 10 µM, compound concentration 10 uM, replicate 2
[9] = 48 h, 1 µM, compound concentration 1 uM, replicate 1
[10] = 48 h, 1 µM, compound concentration 1 uM, replicate 2
[11] = 48 h, 10 µM, compound concentration 10 uM, replicate 1
[12] = 48 h, 10 µM, compound concentration 10 uM, replicate 2

Q: For COc1cc(Nc2nccc(-c3cnn4nc(OC)ccc34)n2)cc(C(F)(F)F)c1, which “Population Apoptotic (%)” value [1] is on record?
A: 47%

Q: What about the “Population Fragmented Nuclei (%)” value [1] of the same molecule?
A: 16%

Q: What about the “Population Healthy Nuclei (%)” value [1] of the same molecule?
A: 19%

Q: What about the “Population Hoechst High Intensity Objects (%)” value [1] of the same molecule?
A: 13%

Q: And the “Population Membrane Permeable-Phenotype (%)” value [1]?
A: 2%

Q: What about the “Population Mitochondria Different-Phenotype (%)” value [1] of the same molecule?
A: 77%

Q: And the “Population Mitotic Cells (%)” value [1]?
A: 52%

Q: What about the “Population Normal (%)” value [1] of the same molecule?
A: 86%

Q: What about the “Population Pyknosed Nuclei (%)” value [1] of the same molecule?
A: 64%

Q: And the “Population Tubulin-Different-Phenotype (%)” value [1]?
A: 30%

Q: And the “Total Cell Count” value [1]?
A: 214

Q: What about the “Population Apoptotic (%)” value [2] of the same molecule?
A: 7%

Q: And the “Population Fragmented Nuclei (%)” value [2]?
A: 6%

Q: And the “Population Healthy Nuclei (%)” value [2]?
A: 44%

Q: And the “Population Hoechst High Intensity Objects (%)” value [2]?
A: 1%

Q: What about the “Population Membrane Permeable-Phenotype (%)” value [2] of the same molecule?
A: 11%

Q: And the “Population Mitochondria Different-Phenotype (%)” value [2]?
A: 14%

Q: What about the “Population Mitotic Cells (%)” value [2] of the same molecule?
A: 92%

Q: And the “Population Normal (%)” value [2]?
A: 98%

Q: What about the “Population Pyknosed Nuclei (%)” value [2] of the same molecule?
A: 48%

Q: What about the “Population Tubulin-Different-Phenotype (%)” value [2] of the same molecule?
A: 17%

Q: What about the “Total Cell Count” value [2] of the same molecule?
A: 192

Q: And the “Population Apoptotic (%)” value [3]?
A: 68%

Q: What about the “Population Fragmented Nuclei (%)” value [3] of the same molecule?
A: 33%

Q: What about the “Population Healthy Nuclei (%)” value [3] of the same molecule?
A: 21%

Q: And the “Population Hoechst High Intensity Objects (%)” value [3]?
A: 24%

Q: And the “Population Membrane Permeable-Phenotype (%)” value [3]?
A: 7%

Q: And the “Population Mitochondria Different-Phenotype (%)” value [3]?
A: 86%

Q: What about the “Population Mitotic Cells (%)” value [3] of the same molecule?
A: 31%

Q: What about the “Population Normal (%)” value [3] of the same molecule?
A: 75%

Q: And the “Population Pyknosed Nuclei (%)” value [3]?
A: 44%

Q: And the “Population Tubulin-Different-Phenotype (%)” value [3]?
A: 36%

Q: And the “Total Cell Count” value [3]?
A: 317

Q: And the “Population Apoptotic (%)” value [4]?
A: 21%

Q: What about the “Population Fragmented Nuclei (%)” value [4] of the same molecule?
A: 6%

Q: And the “Population Healthy Nuclei (%)” value [4]?
A: 34%

Q: What about the “Population Hoechst High Intensity Objects (%)” value [4] of the same molecule?
A: 11%

Q: And the “Population Membrane Permeable-Phenotype (%)” value [4]?
A: 4%

Q: What about the “Population Mitochondria Different-Phenotype (%)” value [4] of the same molecule?
A: 37%

Q: And the “Population Mitotic Cells (%)” value [4]?
A: 78%

Q: And the “Population Normal (%)” value [4]?
A: 88%

Q: What about the “Population Pyknosed Nuclei (%)” value [4] of the same molecule?
A: 59%

Q: What about the “Population Tubulin-Different-Phenotype (%)” value [4] of the same molecule?
A: 33%

Q: And the “Total Cell Count” value [4]?
A: 275

Q: What about the “Population Apoptotic (%)” value [5] of the same molecule?
A: 47%

Q: What about the “Population Fragmented Nuclei (%)” value [5] of the same molecule?
A: 16%

Q: What about the “Population Healthy Nuclei (%)” value [5] of the same molecule?
A: 22%

Q: What about the “Population Hoechst High Intensity Objects (%)” value [5] of the same molecule?
A: 20%

Q: What about the “Population Membrane Permeable-Phenotype (%)” value [5] of the same molecule?
A: 2%

Q: What about the “Population Mitochondria Different-Phenotype (%)” value [5] of the same molecule?
A: 76%

Q: And the “Population Mitotic Cells (%)” value [5]?
A: 52%

Q: And the “Population Normal (%)” value [5]?
A: 79%

Q: And the “Population Pyknosed Nuclei (%)” value [5]?
A: 61%

Q: And the “Population Tubulin-Different-Phenotype (%)” value [5]?
A: 35%

Q: What about the “Total Cell Count” value [5] of the same molecule?
A: 221

Q: And the “Population Apoptotic (%)” value [6]?
A: 8%

Q: What about the “Population Fragmented Nuclei (%)” value [6] of the same molecule?
A: 6%

Q: What about the “Population Healthy Nuclei (%)” value [6] of the same molecule?
A: 65%

Q: What about the “Population Hoechst High Intensity Objects (%)” value [6] of the same molecule?
A: 3%

Q: What about the “Population Membrane Permeable-Phenotype (%)” value [6] of the same molecule?
A: 9%

Q: What about the “Population Mitochondria Different-Phenotype (%)” value [6] of the same molecule?
A: 11%

Q: And the “Population Mitotic Cells (%)” value [6]?
A: 91%

Q: What about the “Population Normal (%)” value [6] of the same molecule?
A: 96%

Q: What about the “Population Pyknosed Nuclei (%)” value [6] of the same molecule?
A: 27%

Q: And the “Population Tubulin-Different-Phenotype (%)” value [6]?
A: 17%

Q: And the “Total Cell Count” value [6]?
A: 252

Q: And the “Population Apoptotic (%)” value [7]?
A: 75%

Q: What about the “Population Fragmented Nuclei (%)” value [7] of the same molecule?
A: 33%

Q: What about the “Population Healthy Nuclei (%)” value [7] of the same molecule?
A: 20%

Q: And the “Population Hoechst High Intensity Objects (%)” value [7]?
A: 23%

Q: And the “Population Membrane Permeable-Phenotype (%)” value [7]?
A: 1%

Q: And the “Population Mitochondria Different-Phenotype (%)” value [7]?
A: 84%

Q: What about the “Population Mitotic Cells (%)” value [7] of the same molecule?
A: 24%

Q: And the “Population Normal (%)” value [7]?
A: 76%

Q: And the “Population Pyknosed Nuclei (%)” value [7]?
A: 46%

Q: And the “Population Tubulin-Different-Phenotype (%)” value [7]?
A: 39%

Q: What about the “Total Cell Count” value [7] of the same molecule?
A: 330

Q: What about the “Population Apoptotic (%)” value [8] of the same molecule?
A: 23%

Q: And the “Population Fragmented Nuclei (%)” value [8]?
A: 7%

Q: What about the “Population Healthy Nuclei (%)” value [8] of the same molecule?
A: 55%

Q: What about the “Population Hoechst High Intensity Objects (%)” value [8] of the same molecule?
A: 13%

Q: What about the “Population Membrane Permeable-Phenotype (%)” value [8] of the same molecule?
A: 4%

Q: And the “Population Mitochondria Different-Phenotype (%)” value [8]?
A: 45%

Q: And the “Population Mitotic Cells (%)” value [8]?
A: 76%

Q: What about the “Population Normal (%)” value [8] of the same molecule?
A: 86%

Q: And the “Population Pyknosed Nuclei (%)” value [8]?
A: 36%

Q: And the “Population Tubulin-Different-Phenotype (%)” value [8]?
A: 42%

Q: And the “Total Cell Count” value [8]?
A: 293

Q: What about the “Population Apoptotic (%)” value [9] of the same molecule?
A: 62%

Q: What about the “Population Fragmented Nuclei (%)” value [9] of the same molecule?
A: 18%

Q: And the “Population Healthy Nuclei (%)” value [9]?
A: 25%

Q: And the “Population Hoechst High Intensity Objects (%)” value [9]?
A: 21%

Q: What about the “Population Membrane Permeable-Phenotype (%)” value [9] of the same molecule?
A: 2%

Q: What about the “Population Mitochondria Different-Phenotype (%)” value [9] of the same molecule?
A: 41%

Q: What about the “Population Mitotic Cells (%)” value [9] of the same molecule?
A: 37%

Q: And the “Population Normal (%)” value [9]?
A: 78%

Q: And the “Population Pyknosed Nuclei (%)” value [9]?
A: 56%

Q: What about the “Population Tubulin-Different-Phenotype (%)” value [9] of the same molecule?
A: 18%

Q: And the “Total Cell Count” value [9]?
A: 219

Q: What about the “Population Apoptotic (%)” value [10] of the same molecule?
A: 4%

Q: And the “Population Fragmented Nuclei (%)” value [10]?
A: 5%

Q: And the “Population Healthy Nuclei (%)” value [10]?
A: 83%

Q: What about the “Population Hoechst High Intensity Objects (%)” value [10] of the same molecule?
A: 3%

Q: What about the “Population Membrane Permeable-Phenotype (%)” value [10] of the same molecule?
A: 5%

Q: And the “Population Mitochondria Different-Phenotype (%)” value [10]?
A: 6%

Q: And the “Population Mitotic Cells (%)” value [10]?
A: 95%

Q: And the “Population Normal (%)” value [10]?
A: 96%

Q: And the “Population Pyknosed Nuclei (%)” value [10]?
A: 10%

Q: And the “Total Cell Count” value [10]?
A: 465

Q: And the “Population Apoptotic (%)” value [11]?
A: 74%

Q: What about the “Population Fragmented Nuclei (%)” value [11] of the same molecule?
A: 39%

Q: What about the “Population Healthy Nuclei (%)” value [11] of the same molecule?
A: 24%

Q: And the “Population Hoechst High Intensity Objects (%)” value [11]?
A: 25%

Q: What about the “Population Membrane Permeable-Phenotype (%)” value [11] of the same molecule?
A: 0%

Q: And the “Population Mitochondria Different-Phenotype (%)” value [11]?
A: 86%

Q: What about the “Population Mitotic Cells (%)” value [11] of the same molecule?
A: 25%

Q: And the “Population Normal (%)” value [11]?
A: 74%

Q: And the “Population Pyknosed Nuclei (%)” value [11]?
A: 36%

Q: And the “Population Tubulin-Different-Phenotype (%)” value [11]?
A: 56%

Q: And the “Total Cell Count” value [11]?
A: 331

Q: And the “Population Apoptotic (%)” value [12]?
A: 42%

Q: And the “Population Fragmented Nuclei (%)” value [12]?
A: 7%

Q: What about the “Population Healthy Nuclei (%)” value [12] of the same molecule?
A: 63%

Q: And the “Population Hoechst High Intensity Objects (%)” value [12]?
A: 9%

Q: What about the “Population Membrane Permeable-Phenotype (%)” value [12] of the same molecule?
A: 2%

Q: What about the “Population Mitochondria Different-Phenotype (%)” value [12] of the same molecule?
A: 35%

Q: And the “Population Mitotic Cells (%)” value [12]?
A: 57%

Q: What about the “Population Normal (%)” value [12] of the same molecule?
A: 90%

Q: And the “Population Pyknosed Nuclei (%)” value [12]?
A: 28%

Q: What about the “Population Tubulin-Different-Phenotype (%)” value [12] of the same molecule?
A: 39%

Q: And the “Total Cell Count” value [12]?
A: 297
